Source: PubChem
Hck-Nef inh: inhibitors of Nef-activated human Hck kinase, primary screen, biochemical, Z-Lyte FRET, 384-well, Hck-YEEI; inhibition, % at 20 µM; Recombinant Hck-YEEI plus Nef, Z-Lyte FRET kinase assay; actives 0.68% (n = 220,000);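 active = Hck-Nef kinase inhibition above about 50%, limit read from the data; inactive = inhibition below that limit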;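 also: 0% = DMSO with Hck plus Nef and 100% = Hck alone without Nef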
Target sequence (P08631 whole entry, looked up): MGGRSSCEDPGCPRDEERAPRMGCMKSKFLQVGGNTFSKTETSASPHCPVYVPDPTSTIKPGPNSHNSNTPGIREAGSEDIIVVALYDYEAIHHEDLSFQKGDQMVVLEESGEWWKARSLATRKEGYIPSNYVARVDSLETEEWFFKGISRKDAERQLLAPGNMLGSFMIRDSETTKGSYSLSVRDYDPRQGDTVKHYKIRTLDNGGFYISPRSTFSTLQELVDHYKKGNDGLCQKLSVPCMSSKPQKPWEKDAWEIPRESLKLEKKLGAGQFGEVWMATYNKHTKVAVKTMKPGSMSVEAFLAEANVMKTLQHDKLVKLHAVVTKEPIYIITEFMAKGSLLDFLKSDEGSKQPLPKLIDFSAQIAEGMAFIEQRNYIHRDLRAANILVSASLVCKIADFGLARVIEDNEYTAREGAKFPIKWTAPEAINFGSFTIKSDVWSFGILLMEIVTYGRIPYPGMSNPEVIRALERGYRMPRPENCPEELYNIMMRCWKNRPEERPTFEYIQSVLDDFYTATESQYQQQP
Runt-CBFb FRET: inhibitors of RUNX1 Runt–CBFb binding, primary screen, biochemical, FRET, Cerulean-Runt, Venus-CBFb, uHTS; Runt-related transcription factor 1 (Homo sapiens) + Core-binding factor subunit beta …; Cerulean-Runt/Venus-CBFb FRET ratio 530/480, 1 h; inhibition, % at 20 µM; actives 0.46% (n = 220,000); AID 1496, 2009;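 active = inhibition over about 50% at 20 µM in the single-dose screen, limit read from the data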;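 also: 0% = DMSO wells and 100% = excess unlabeled CBFb competitor control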
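Buffer or medium: Tris pH 7.5 buffer with BSA. Assay system: Cerulean-labeled Runt domain protein. Amount: each fluorescent fusion protein 100 nM. Read-out basis: loss of energy transfer signal. Incubation: 1 h compound exposure, room temperature. Probe or stimulus: Venus-CBFb binding partner, 100 nM. Detection: FRET, excitation 422 nm, emission at 530 and 480 nm.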
Runt-SMMHC FRET: inhibitors of RUNX1 Runt–CBFb-SMMHC binding, primary screen, biochemical, FRET, Cerulean-Runt, Venus-CBFb-SMMHC, uHTS; Runt-related transcription factor 1 (Homo sapiens) + Core-binding factor subunit beta …; Cerulean-Runt/Venus-CBFb-SMMHC FRET ratio 530/480, 1 h; inhibition, % at 20 µM; actives 0.74% (n = 220,000);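 active = mean inhibition across duplicate retests at 20 µM reaching about 50%, limit read from the data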;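 also: 0% = DMSO wells and 100% = wells with excess untagged CBFb-SMMHC; inhibitors lower the FRET ratio by blocking Runt binding to CBFb-SMMHC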
RanGTP-Imp inh: inhibitors of RanGTP-importin-beta interaction, primary screen, biochemical, FRET, CFP-Ran, YFP-importin-beta, homogeneous; AID 2216, 2009; cell-free CFP-Ran/YFP-importin-beta FRET ratio; actives 1.1% (n = 300,000); Ran GTPase (GTP-bound) - importin-beta complex; inhibition, % (test concentration not listed);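 active = more than half of the replicate wells show a fall in the fluorescence ratio signal beyond about 16%, limit read from the data, passing the limit was not always enough; inconclusive = exactly half of the replicate wells pass the set limit; inactive = fewer than half of replicates pass the limit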;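 also: 0% = DMSO wells and 100% = Ran loaded with GDP instead of GTP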
Active calls of the source: *; ? = inconclusive; . = no result given. Shown are actives, neighbours in structure and some others; about 1.9% of the full set was active somewhere.

SMILES | Hck-Nef inh | Runt-CBFb FRET | Runt-SMMHC FRET | RanGTP-Imp inh
Cc1cc(C(=O)Nc2cccc(C)c2C)c2ccccc2n1 | . | . | . | 1.6
CC(C)NC(=O)CN(Cc1ccc(F)cc1)C(=O)CCC(=O)Nc1ccccn1 | . | . | . | -1.5
Cc1ccc2nc3nc(NCC4CCCO4)c(C(=O)NC4CCCCC4)cc3c(=O)n2c1 (stereo unspecified) | 134.3* | . | . | 177.1*
COc1ccccc1-c1c(C#N)c(N)nc2c1CCc1ccccc1-2 | 47.4 | 10.1 | 20.0 | 20.2*
CCCS(=O)(=O)c1c(S(=O)(=O)CCC)c2cnccn2c1C(=O)c1ccc(OC)cc1 | 7.7 | -2.2 | -0.6 | -1.4
NNc1nc2c(-c3ccc(F)cc3)nnn2c2ccccc12 | -3.4 | 13.3 | -5.0 | 21.2*
COc1ccc(NC(=O)COc2cc(C)cc(C)c2)cc1S(=O)(=O)N1CCCCC1 | . | . | . | 9.7
COc1ccc(OCC(=O)Nc2ccc(NC(=O)c3cccs3)c(OC)c2)cc1 | 17.8 | 1.1 | 2.9 | -2.7
CC(C)OC(=O)CC(=O)CSc1nc2c(cc1C#N)CCCCC2 | 1.9 | 35.2 | 70.7* | 25.7*
CC(C)[C@H](NC(=O)OCc1ccccc1)C(=O)OCc1cc(=O)oc2cc(O)ccc12 | . | . | . | 2.4
COc1cc(/C=N/NC(=O)c2nc(-c3ccccc3)n(-c3ccccc3)n2)ccc1O | 0.1 | -3.1 | 1.9 | ?
Cc1cccn2c(=O)nc(SCC(=O)N3CCC(C)CC3)nc12 | . | . | . | 0.8
CCN1/C(=C2/SC(=S)N(NC(C)=O)C2=O)Sc2ccc(Cl)cc21 | . | . | . | 33.4*
Cc1ccc(O)c(-c2cc(-c3ccccc3[N+](=O)[O-])[nH]n2)c1 | 12.4 | -1.5 | 0.9 | 1.7
Cn1c(SCC(=O)Nc2ccc(NC(=O)c3cccc(F)c3)cc2)nnc1-c1ccncc1 | . | . | . | -0.3
Cc1cccc(-n2c(O)c(/C=N/NC(=O)c3ccccc3Cl)c3ccccc3c2=O)n1 | 2.8 | -25.0 | 63.8 | 1.8
COc1ccc(S(=O)(=O)N2CCOC23CCN(C(=O)c2ccccc2OC)CC3)cc1 | . | . | . | -3.7
CC1OC2(C)OC(=N)C1(C#N)C(C#N)(C#N)C2c1ccccc1 (stereo unspecified) | 20.1 | 30.1 | 50.5 | 23.4*
CS(=O)(=O)c1ccc(C(=O)OCC(=O)N(CCc2ccccc2)Cc2ccccc2)cc1 | . | . | . | 3.9
O=c1cc(CN2CCc3ccccc32)c2ccc(O)cc2o1 | 26.9 | 15.3 | 23.6 | 43.2*
O=S(=O)(c1cccc(Cl)c1Cl)N1CCN(C(=S)NCCCN2CCOCC2)CC1 | 21.0 | -0.7 | 2.1 | 25.4*
Cc1ccc2oc(C(=O)N3CCN(CC(=O)NC(C)C)CC3)c(C)c2c1 | . | . | . | -1.3
Cc1ccc2nc(NC(=O)C3CCCN(S(=O)(=O)c4cnc[nH]4)C3)sc2c1 (stereo unspecified) | 18.8 | -1.1 | -4.6 | -3.3
COCCn1c(=N)c(C(=O)NCc2ccco2)cc2c(=O)n3cc(C)ccc3nc21 | 85.6* | . | . | -3.9
Cc1ccc(CCNC(=O)c2cc(-c3ccncc3)nc3ccc(S(=O)(=O)N4CCOCC4)cc23)cc1 | . | . | . | -1.0
SMILES | Hck-Nef inh | Runt-CBFb FRET | Runt-SMMHC FRET | RanGTP-Imp inh
COC(=O)c1nc2nc(-c3cccs3)cc(C(F)(F)F)n2n1 | 13.2 | 8.4 | 29.8 | 3.0
O=C(NCc1ccccc1)c1cc2ccc(O)cc2oc1=O | . | . | . | 186.4*
N#C/C(C(=O)Oc1ccccc1)=C1\C=Cc2ccccc2N1 | 4.9 | 33.5 | 17.7 | 54.5*
CCn1c(C)c(C(C)=O)c(N2CCN(c3ccc(F)cc3)CC2)nc1=S | -21.3 | 23.4 | 0.4 | 20.5*
CCOC(=O)c1ccc(Nc2ccc([N+](=O)[O-])cn2)cc1 | 2.7 | -41.1 | -34.8 | 18.9*
CC(C)CCN1CCN=C1Nc1ccccc1 | . | . | . | -1.1
C=C1c2cc(C)c(C)cc2NC(=O)N1c1ccccc1 | 19.7 | 2.9 | 60.2* | -0.1
Cc1cccc(-n2c3nc(=O)[nH]c(=O)c-3cc3c(C)nn(-c4ccccc4)c32)c1C | 23.4 | 17.0 | 31.2 | 2.9
C#CCOc1ccc(C2C(C#N)=C(N)Oc3cc(O)ccc32)cc1 (stereo unspecified) | . | . | . | 66.5*
COc1cc(CN2CCN(CCCc3ccccc3)CC2CCO)cc(OC)c1 (stereo unspecified) | . | . | . | 27.4*
CC(=O)NS(=O)(=O)c1ccc(NC(=O)c2cc(-c3ccc(C)cc3)nc3ccccc23)cc1 | 0.7 | -0.9 | 1.9 | -4.9
Cc1nc(-c2ccccc2)nc2n[nH]c(N)c12 | . | . | . | 1.1
Cc1ccc(C(=O)O)cc1-n1c(C)cc(C=O)c1C | 24.9 | 22.7 | 90.5* | 2.2
Cc1ccc(S(=O)(=O)N2CCOCC2)cc1NC(=O)CNCC1CCCCC1 | -18.2 | 0.7 | 3.4 | 0.1
Cc1ccc(S(=O)(=O)C(C#N)c2nc3ccccc3nc2N2CCN(C)CC2)cc1 (stereo unspecified) | -2.7 | 56.7* | 78.7* | 64.2*
Cc1oc(/N=C/c2ccc(O)cc2O)c(C#N)c1C | 20.3 | 78.3* | 90.0* | 81.7*
N#C/C(=C\c1c(Oc2ccccc2Cl)nc2ccccn2c1=O)C(=O)NC1CCS(=O)(=O)C1 (stereo unspecified) | . | . | . | 91.2*
CCC(CO)NC(=O)c1ccccc1C(F)(F)F (stereo unspecified) | -11.2 | 3.6 | -4.9 | 2.1
CCOC(=O)c1c(/N=C/c2ccc(O)cc2O)sc2c1CCC2 | 2.5 | 22.9 | 55.8* | 7.2
COCCCNC(=O)CN1C(=O)c2ccccc2C1=O | -2.6 | -1.0 | 1.0 | -2.7
CCN(CC)c1ccc2cc(-c3nnc(-c4ccccc4)o3)c(=O)oc2c1 | 6.2 | 5.4 | 82.8* | 114.5*
COc1cc(/C=C2\Oc3cc(O)ccc3C2=O)ccc1O | -33.0 | 11.1 | 78.5* | 2.4
Cc1cc(/C=C2/SC(=S)N(c3cccc(C(F)(F)F)c3)C2=O)c(C)n1-c1cccnc1 | 0.2 | . | . | 3.4
COc1ccccc1CNC(=O)CN1C(=O)c2cccc(N)c2C1=O | . | . | . | 27.5*
Cc1cccc(N2CSC3=C(C#N)C(c4ccc(C)o4)CC(=O)N3C2)c1 (stereo unspecified) | 80.1* | 23.4 | 19.4 | -5.5
SMILES | Hck-Nef inh | Runt-CBFb FRET | Runt-SMMHC FRET | RanGTP-Imp inh
O=C(OCC(=O)N1CCN(C(=O)COC(=O)c2ccc(O)cc2O)CC1)c1ccc(O)cc1O | . | . | . | -1.8
Cc1ccccc1NC(=O)c1c(C)[nH]c(=S)c(C#N)c1-c1ccc(Cl)cc1 | -1.8 | 19.0 | 6.5 | 0.3
O=C(CN1C(=O)c2ccccc2C1=O)Nc1cccc([N+](=O)[O-])c1 | 2.8 | -0.4 | 5.8 | 21.4*
O=C(Nc1cccc(NC(=O)c2ccco2)c1)c1ccc([N+](=O)[O-])cc1 | 5.2 | 0.4 | -1.6 | 75.0*
C=CCOc1ccc(C(=O)CC)cc1OC | 3.9 | -2.8 | 3.1 | -1.0
CC(OC(=O)c1nc(Cl)ccc1Cl)C(=O)Nc1ccc2c(c1)OCCO2 (stereo unspecified) | . | . | . | -5.1
COCCNC(=O)c1c(N)n(CCC2=CCCCC2)c2nc3ccccc3nc12 | 47.8 | 38.4 | 57.8* | 68.2*
